Source: PubChem
CAL PDZ FP-1 – inhibitors of human CAL PDZ peptide binding; purified CAL PDZ, TMR-peptide fluorescence polarization, 1 h; inhibition, % at 20 µM; actives 0.02% (n = 330,000); AID 504414;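 active means highest replicate inhibition of at least 40%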
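material = purified tagged CAL PDZ domain construct (CerCALP) | buffer or medium = sodium phosphate/NaCl buffer pH 7.4 with TCEP, IgG, Thesit | reagent = TMR-labelled reporter peptide T*-PRC34 bound in PDZ groove | incubation = 1 h room-temperature incubation prior to read | measured by = fluorescence polarization (mP) | evaluation = percent inhibition from loss of millipolarization | control set = unlabelled peptide and DMSO controls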
CFTR F508del cor – CFTR F508del correction in bronchial cells | activity (quench increase), % at 7.58 µM | CFBE cells, YFP halide quenching; stimulated with forskolin plus potentiator P3; % fluorescence drop versus neutral controls | actives 0.36% (n = 350,000);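 active means mean added fluorescence quench of at least 8% versus neutral control, with both replicates also reaching 8%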;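 further: cells transiently co-express mutant CFTR-F508del with the halide-sensitive YFP; corrector assay measuring rescue of mutant channel to the surface after 24 h compound exposure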
miR-122 sensor – blocks miR-122 activity in Huh7 sensor cells | Huh7 miR-122 Renilla luciferase sensor, 48 h; neutral wells = 0, positive control = 100 | AID 602342 | activation (reporter increase), % at 12.5 µM | actives 0.3% (n = 340,000);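 active means mean replicate activation score at least 90 and every replicate individually at or above 90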;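 further: higher luciferase means less miR-122 activity so hits act as miR-122 inhibitors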
CAL PDZ FP-2 – inhibitors of human CAL PDZ peptide binding | Q9HD26 | purified CAL PDZ, TMR-peptide fluorescence polarization, 1 h | inhibition, % at 24.9 µM | actives 0.92% (n = 300,000) | AID 602252;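 active means mean inhibition of at least 30% with at least half of replicates also reaching 30%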
PGC1a acetyl inh – PGC1a acetylation modulation, inhibitor mode; U2OS PGC1a acetylation, AlphaScreen anti-acetyl-lysine; with virally co-expressed GCN5 acetyltransferase; inhibition, % at 15.6 µM; actives 0.17% (n = 350,000);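 active means every replicate shows inhibition of at least 40%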
ARNT TACC3 PPI – disruptors of human ARNT/TACC3 interaction; Q9Y6A5; AlphaScreen His-ARNT PAS-B/GST-TACC3 binding, luminescence; TACC3 fragment carries E629A point mutation; inhibition, % at 9.99 µM; actives 0.66% (n = 390,000);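 active means mean inhibition of replicates at least 50% and at least half of replicates each reaching 50%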
Numbers stand for hits; n = inactive; x = no result shown; + = active, no number. Hits are enriched below; roughly 1.7% of the tested compounds scored in any of these assays.

SMILES	CAL PDZ FP-1	CFTR F508del cor	miR-122 sensor	CAL PDZ FP-2	PGC1a acetyl inh	ARNT TACC3 PPI
CCCCn1nc(NC(=O)CC)c2cc3cc(OC)ccc3nc21	n	9.6	n	n	n	n
COc1ccc(CN(C)C[C@H]2OCCCC[C@@H](C)Oc3ccc(NC(=O)Nc4c(C)noc4C)cc3C(=O)N([C@H](C)CO)C[C@@H]2C)cc1	x	n	n	x	n	n
COc1ccc(NC(=O)Nc2ccc3c(c2)C(=O)N([C@H](C)CO)C[C@@H](C)[C@H](CN(C)Cc2ccc(C(F)(F)F)cc2)OCCCC[C@H](C)O3)cc1	x	14	n	x	n	n
O=c1[nH]c(/C=C/c2ccccc2F)nc2ccccc12	n	9.8	n	n	n	n
C[C@H]1CN([C@@H](C)CO)C(=O)Cc2cc(NC(=O)C3CC3)ccc2O[C@H]1CN(C)Cc1ccncc1	x	n	n	x	n	x
CCOC(=O)c1c(C)oc2c1c(C=NCc1ccccn1)c(O)c1ccccc12	n	n	x	n	x	48
OCCNc1nc(Nc2ccccc2OC(F)(F)F)nc(N2CCCC2)n1	n	n	x	n	x	n
CCCC(=O)Nc1nc(C)c(-c2csc(Nc3cc(OC)ccc3OC)n2)s1	n	n	n	n	n	n
Cc1ccc(S(=O)(=O)NC[C@@H]2CC[C@H]3[C@H](CN3Cc3cc(-c4ccccc4)on3)O2)cc1	x	n	x	x	n	x
C[C@@H]1CN([C@H](C)CO)C(=O)c2cc(NC(=O)CCC(F)(F)F)ccc2O[C@H]1CN(C)C(=O)NC1CCCCC1	x	n	n	x	n	n
CC(=O)N1c2ccc(S(=O)(=O)NCCc3ccccc3)cc2CC1C (stereo not given)	n	n	153.0	n	n	n
COc1cc(/C=N/NC(=O)c2ccoc2C)ccc1O	n	x	x	n	x	n
Cc1noc(C)c1S(=O)(=O)Nc1ccc2c(c1)CC(=O)N([C@H](C)CO)C[C@@H](C)[C@@H](CN(C)S(C)(=O)=O)O2	x	n	n	x	n	n
CCOC(=O)c1[nH]c(C)c(C(=O)Nc2cc(Cl)ccc2C)c1C	n	n	n	x	n	n
Cc1noc(C)c1CSc1nc2ccccc2c(=O)n1-c1ccccc1	n	x	98.6	n	n	n
CCOc1ccc(C(=O)N[C@H](C(=O)Nc2cccc(S(=O)(=O)N3CCCCC3)c2)C(C)C)cc1	n	14.7	n	n	n	n
COc1ccc(-c2ncc(CN3CCN(CCC(C)C)C(CCO)C3)cn2)cc1 (stereo not given)	n	n	n	93	n	n
CC(C)(C)C(=O)Nc1ccccc1C(=O)NCCCn1ccnc1	n	n	n	n	n	61
CCC(=O)N(C)C[C@@H]1Oc2ncc(C#Cc3ccccc3)cc2C(=O)N([C@H](C)CO)C[C@H]1C	x	n	n	x	n	n
Cc1ccccc1S(=O)(=O)/N=C(/Nc1c(C)n(C)n(-c2ccccc2)c1=O)c1ccccc1	n	n	n	40	n	n
Cc1noc(C)c1NC(=O)N(C)C[C@H]1Oc2c(NC(=O)NC(C)C)cccc2C(=O)N([C@@H](C)CO)C[C@@H]1C	x	n	n	x	n	n
CN(C)CCN(C(=O)c1ccc2c(c1)OCCO2)c1nc2ccc(Cl)cc2s1	n	n	n	n	n	46
COc1ccc(OC)c(-c2csc(NC(=O)Cc3ccccc3OC)n2)c1	n	n	n	n	x	n
Cc1ccc(/C=N/N(C)S(=O)(=O)c2ccc(C)cc2)cc1	x	n	n	49	n	n
CO[C@@H]1CN(C)C(=O)c2cc(NC(=O)c3cccc(F)c3)ccc2OC[C@H](C)N(C(C)=O)C[C@H]1C	x	n	n	x	n	x
SMILES	CAL PDZ FP-1	CFTR F508del cor	miR-122 sensor	CAL PDZ FP-2	PGC1a acetyl inh	ARNT TACC3 PPI
CCOc1cc(/C=C2/C(=O)N(c3ccccc3)N=C2C)ccc1OC(=O)c1ccco1	n	x	n	n	n	n
COC(=O)c1ccccc1NC(=O)CSc1nncn1-c1cccnc1	n	n	x	n	x	n
O=C(NCc1cccc(F)c1)[C@@H]1[C@@H](CO)[C@@H]2Cn3c(cccc3=O)[C@H]1N2C(=O)c1cnccn1	x	n	n	x	x	+
CCc1ccc(S(=O)(=O)Nc2ccc(Cl)cn2)cc1	n	n	178	n	x	n
COc1ccc(CCNC(=O)c2cccc3ccccc23)cc1OC	n	n	n	n	x	n
O=C1CC(c2ccccc2)NC(=S)N1 (stereo not given)	x	n	n	x	x	x
CCN1C(=O)[C@H]2[C@@H](c3ccc(-c4ccc(Cl)c(Cl)c4)cc3)N[C@@](C)(C(=O)OC)[C@H]2C1=O	n	8.2	n	n	n	n
C[C@H](CO)N1C[C@H](C)[C@H](CN(C)Cc2ccc(Oc3ccccc3)cc2)Oc2ccc(NC(=O)Nc3ccccc3)cc2C1=O	x	n	n	x	n	n
C[C@@H]1CN([C@H](C)CO)C(=O)c2cc(NC(=O)Nc3ccccc3)ccc2O[C@@H](C)CCCCO[C@@H]1CN(C)Cc1ccc(C(F)(F)F)cc1	x	n	n	x	n	n
